Screening data (PubChem)
INS-1E ATP HTS: protection of INS-1E cells from cytokine death, primary screen, ATP luminescence, single point; protection from cytokine-induced ATP loss, % at 10 µM; INS-1E cytokine-induced death, 48 h; normalised: neutral wells 0, positive control 100; hit rate 0.1% among 20,000;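 active = mean replicate protection from cytokine-induced ATP loss at least 50% and at least 75% of replicates each reaching 50%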
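Assay system: INS-1E rat cells / Quantity: 8000 cells per well / Medium: RPMI without phenol red, 5% FBS / Probe or stimulus: three-cytokine cocktail (IFN-γ, TNF-α, IL-1β) / Dosing: one compound concentration, pin transfer / Timing: 48 h co-treatment, 10 min post-lysis read / Technique: CellTiter-Glo luminescence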
A1 apoptosis 2: A1 inhibitors via caspase activation, primary screen, cell-based, luminescence, HTS, two replicates; caspase activation, % (test concentration not listed); 24,000 tested, under 10 active; MEF A1-2A-BIM cells, caspase-Glo luminescence, 3 h; percent of clofoctol response, DMSO zero; AID 2465, 2010; in the data active = caspase activation above about 5.9%
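Material: A1-2A-BIM-expressing MEF cells. Buffer or medium: RPMI-1640 plus 10% FBS. Incubation: cells settled overnight, compound exposure 3 h at 37 °C, 5% CO2. Signal: Caspase-Glo 3/7 luminescence, 1 h at room temperature.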
T cruzi HTS: inhibitors of intracellular Trypanosoma cruzi, primary screen, cell-based, plate reader, single point, set 2; intracellular Trypanosoma cruzi in host cells; activity score (inhibition), % at 5.01 µM; hit rate 4.9% among 22,000; AID 651903, 2012; in the data active = activity score above about 55%;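 note: parasites and compound incubated about four days before reading; 0% = median of neutral control wells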
* = called active by the depositor. The sample as a whole holds a higher share of hits than the screen did.

How did COC(=O)c1c2oc(c1C(=O)OC)C(=O)N(C)Cc1cn(nn1)C[C@@H](Cc1ccccc1)NC(=O)N[C@H](CO)CC2 do in these assays?
A1 apoptosis 2: 1.2

How did C[C@H](CO)N1C[C@H](C)[C@H](CN(C)C(=O)Nc2ccc3c(c2)OCCO3)OCc2cn(nn2)CCCC1=O do in these assays?
A1 apoptosis 2: 0.5; T cruzi HTS: -15.0

How did C[C@H](CO)N1C[C@H](C)[C@H](CN(C)S(=O)(=O)c2ccccc2)Oc2ncc(C#Cc3ccc(C(F)(F)F)cc3)cc2C1=O do in these assays?
A1 apoptosis 2: 1.1; T cruzi HTS: 78.5*

What do the screens show for `C[C@H](CO)N1C[C@H](C)[C@H](CN(C)C(=O)Nc2ccc3c(c2)OCO3)Oc2ncc(C#Cc3ccccc3)cc2C1=O`?
A1 apoptosis 2: 1.2; T cruzi HTS: 69.2*

What do the screens show for `C[C@@H]1CN([C@H](C)CO)C(=O)c2cccc(NC(=O)Nc3ccc(C(F)(F)F)cc3)c2O[C@@H]1CN(C)S(=O)(=O)c1ccc(Cl)cc1`?
INS-1E ATP HTS: -107.5; A1 apoptosis 2: 0.4; T cruzi HTS: 63.3*

How did Cc1noc(C)c1S(=O)(=O)Nc1cccc2c1O[C@H](CN(C)CC1CCCCC1)[C@H](C)CN([C@@H](C)CO)C2=O do in these assays?
INS-1E ATP HTS: -5.3; A1 apoptosis 2: -0.3; T cruzi HTS: -4.2

Results for Cc1ccc(S(=O)(=O)Nc2ccc3c(c2)CC(=O)N([C@H](C)CO)C[C@@H](C)[C@@H](CN(C)Cc2ccc(C(=O)Nc4ccccc4N)cc2)O3)cc1 ?
INS-1E ATP HTS: -5.9; A1 apoptosis 2: -0.4; T cruzi HTS: 59.7*

Results for C[C@H](CO)N1C[C@H](C)[C@@H](CN(C)Cc2ccc(C(F)(F)F)cc2)Oc2c(NC(=O)Nc3ccc(F)cc3)cccc2C1=O ?
INS-1E ATP HTS: -35.8; A1 apoptosis 2: -0.4; T cruzi HTS: 74.4*

Results for Cc1ccc(S(=O)(=O)Nc2ccc3c(c2)C(=O)N([C@H](C)CO)C[C@H](C)[C@H](CN(C)Cc2ccc(Cl)c(Cl)c2)OCCCC[C@@H](C)O3)cc1 ?
INS-1E ATP HTS: -45.2; T cruzi HTS: 76.9*

What do the screens show for `C[C@@H]1CN([C@@H](C)CO)C(=O)Cc2cc(NC(=O)C3CCCCC3)ccc2O[C@@H]1CN(C)C(=O)Nc1ccc(F)cc1`?
INS-1E ATP HTS: -1.3; T cruzi HTS: 2.7

Results for Cc1noc(C)c1S(=O)(=O)Nc1ccc2c(c1)C(=O)N([C@@H](C)CO)C[C@@H](C)[C@H](CN(C)C(=O)Nc1ccc(C(F)(F)F)cc1)OCCCC[C@H](C)O2 ?
A1 apoptosis 2: 0.3

Results for Cc1cc(C(=O)Nc2cccc3c2O[C@H](CN(C)C(=O)Nc2c(C)noc2C)[C@H](C)CN([C@@H](C)CO)C3=O)n(C)n1 ?
A1 apoptosis 2: -1.6

Results for C[C@@H]1CN([C@@H](C)CO)C(=O)Cc2cc(NC(=O)Nc3ccc4c(c3)OCO4)ccc2O[C@H]1CN(C)Cc1ccc2c(c1)OCO2 ?
A1 apoptosis 2: 1.0

Results for C[C@@H]1CN([C@@H](C)CO)C(=O)c2cccc(NC(=O)Nc3ccc(C(F)(F)F)cc3)c2O[C@@H]1CN(C)CC1CCCCC1 ?
INS-1E ATP HTS: -64.0; A1 apoptosis 2: -1.0; T cruzi HTS: 78.1*

Results for C[C@@H]1CN([C@H](C)CO)C(=O)Cc2cc(NC(=O)Nc3ccc4c(c3)OCO4)ccc2O[C@H]1CN(C)Cc1ccccc1 ?
INS-1E ATP HTS: -7.6; A1 apoptosis 2: -1.3; T cruzi HTS: -15.4

Results for C[C@@H]1CN([C@@H](C)CO)C(=O)c2cc(NC(=O)Cc3cn(C)c4ccccc34)ccc2O[C@@H]1CN(C)Cc1ccc(C(F)(F)F)cc1 ?
INS-1E ATP HTS: -21.7; T cruzi HTS: 38.2

What do the screens show for `C[C@@H]1CN([C@H](C)CO)C(=O)c2cccc(NC(=O)c3nc4ccccc4s3)c2O[C@H]1CN(C)Cc1ccc(Cl)c(Cl)c1`?
INS-1E ATP HTS: -60.4; T cruzi HTS: 50.9

What do the screens show for `C[C@H](CO)N1C[C@H](C)[C@@H](CN(C)Cc2ccc(C(=O)Nc3ccccc3N)cc2)Oc2ccc(NC(=O)Nc3ccccc3)cc2CC1=O`?
A1 apoptosis 2: -1.3

How did COc1cccc(-c2cnc3c(c2)C(=O)N([C@H](C)CO)C[C@H](C)[C@H](CN(C)S(=O)(=O)c2ccccc2)O3)c1 do in these assays?
T cruzi HTS: 31.6

What do the screens show for `C[C@H](CO)N1C[C@H](C)[C@H](CN(C)S(=O)(=O)c2ccccc2)Oc2c(NS(=O)(=O)c3ccccc3)cccc2C1=O`?
INS-1E ATP HTS: 1.4; A1 apoptosis 2: 1.4; T cruzi HTS: 5.2

What do the screens show for `Cc1ccccc1/C=N/NC(=O)CCCCC(=O)NO`?
INS-1E ATP HTS: 67.1*; T cruzi HTS: 2.4

How did Cc1noc(C)c1S(=O)(=O)Nc1ccc2c(c1)C(=O)N([C@H](C)CO)C[C@H](C)[C@H](CN(C)C(=O)Nc1ccc(C(F)(F)F)cc1)OCCCC[C@@H](C)O2 do in these assays?
INS-1E ATP HTS: 4.1; T cruzi HTS: 58.1*

What do the screens show for `Cc1ccc(S(=O)(=O)Nc2ccc3c(c2)CC(=O)N([C@@H](C)CO)C[C@H](C)[C@@H](CN(C)Cc2ccc(C(=O)Nc4ccccc4N)cc2)O3)cc1`?
INS-1E ATP HTS: 8.3; A1 apoptosis 2: 0.5; T cruzi HTS: 50.0

Results for C[C@H](CO)N1C[C@H](C)[C@H](CN(C)Cc2ccc(C(F)(F)F)cc2)Oc2ccc(NS(=O)(=O)c3cccs3)cc2C1=O ?
INS-1E ATP HTS: -14.3; T cruzi HTS: 58.3*

Results for Cc1ccc(S(=O)(=O)Nc2ccc3c(c2)CC(=O)N([C@@H](C)CO)C[C@H](C)[C@@H](CN(C)S(=O)(=O)c2ccc(C)cc2)O3)cc1 ?
INS-1E ATP HTS: 1.6; T cruzi HTS: -5.8

What do the screens show for `COc1ccc(CN(C)C[C@@H]2Oc3c(NC(=O)c4nc5ccccc5s4)cccc3C(=O)N([C@H](C)CO)C[C@H]2C)cc1`?
INS-1E ATP HTS: -17.8; A1 apoptosis 2: -1.2; T cruzi HTS: 57.2*

What do the screens show for `C[C@H](CO)N1C[C@H](C)[C@H](CN(C)Cc2ccncc2)Oc2ccc(NC(=O)Nc3ccc(F)cc3)cc2CC1=O`?
INS-1E ATP HTS: -5.6; A1 apoptosis 2: -0.2; T cruzi HTS: 0.0

How did C[C@@H]1CN([C@@H](C)CO)C(=O)c2cc(NS(=O)(=O)c3ccc(F)cc3)ccc2O[C@@H](C)CCCCO[C@@H]1CN(C)Cc1ccc2c(c1)OCO2 do in these assays?
A1 apoptosis 2: -0.1

Results for C[C@@H]1CCCCO[C@@H](CN(C)C)[C@@H](C)CN([C@@H](C)CO)C(=O)c2cc(NC(=O)Nc3ccc(F)cc3)ccc2O1 ?
A1 apoptosis 2: 0.4

How did Cc1ccc(S(=O)(=O)Nc2cccc3c2O[C@@H](CN(C)C(=O)NC(C)C)[C@H](C)CN([C@H](C)CO)C3=O)cc1 do in these assays?
INS-1E ATP HTS: 12.7; T cruzi HTS: -6.0
